{
  "source": "ChEMBL document CHEMBL1154319",
  "about": "“Further studies on the chemistry of the flustra alkaloids from the bryozoan Flustra foliacea” (2009)",
  "key": {"Saccharomyces cerevisiae [1]": {"tested_on": "Saccharomyces cerevisiae", "assay": "Antifungal activity against Saccharomyces cerevisiae ATCC 9763 at 0.9 mol by disk diffusion method", "format": "functional, organism-based", "outline": "(§1)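 Compound dissolved in MeOH, applied to a 6 mm filter-paper disk and air-dried. Disk placed on an agar plate overgrown with the test organism. Growth-inhibition zone measured from the outer edge of the disk.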"}, "Cyberlindnera jadinii [2]": {"tested_on": "Cyberlindnera jadinii", "assay": "Antifungal activity against Candida utilis ATCC 9950 at 0.9 mol by disk diffusion method", "format": "functional, organism-based", "outline": "as §1"}, "Micrococcus luteus [3]": {"tested_on": "Micrococcus luteus", "assay": "Antibacterial activity against Micrococcus luteus ATCC 49732 at 0.9 mol by disk diffusion method", "format": "functional, organism-based", "outline": "as §1"}, "Escherichia coli [4]": {"tested_on": "Escherichia coli", "assay": "Antibacterial activity against Escherichia coli ATCC 11775 at 0.9 mol by disk diffusion method", "format": "functional, organism-based", "outline": "as §1"}, "Micrococcus luteus [5]": {"tested_on": "Micrococcus luteus", "assay": "Antibacterial activity against Micrococcus luteus ATCC 49732 at 0.7 mol by disk diffusion method", "format": "functional, organism-based", "outline": "as §1"}, "Escherichia coli [6]": {"tested_on": "Escherichia coli", "assay": "Antibacterial activity against Escherichia coli ATCC 11775 at 0.7 mol by disk diffusion method", "format": "functional, organism-based", "outline": "as §1"}, "Saccharomyces cerevisiae [7]": {"tested_on": "Saccharomyces cerevisiae", "assay": "Antifungal activity against Saccharomyces cerevisiae ATCC 9763 at 0.7 mol by disk diffusion method", "format": "functional, organism-based", "outline": "as §1"}, "Cyberlindnera jadinii [8]": {"tested_on": "Cyberlindnera jadinii", "assay": "Antifungal activity against Candida utilis ATCC 9950 at 0.7 mol by disk diffusion method", "format": "functional, organism-based", "outline": "as §1"}, "Cyberlindnera jadinii [9]": {"tested_on": "Cyberlindnera jadinii", "assay": "Antifungal activity against Candida utilis ATCC 9950 at 1.3 mol by disk diffusion method", "format": "functional", "outline": "as §1"}, "Micrococcus luteus [10]": {"tested_on": "Micrococcus luteus", "assay": "Antibacterial activity against Micrococcus luteus ATCC 49732 at 1.3 mol by disk diffusion method", "format": "functional", "outline": "as §1"}, "Saccharomyces cerevisiae [11]": {"tested_on": "Saccharomyces cerevisiae", "assay": "Antifungal activity against Saccharomyces cerevisiae ATCC 9763 at 1.3 mol by disk diffusion method", "format": "functional", "outline": "as §1"}, "Escherichia coli [12]": {"tested_on": "Escherichia coli", "assay": "Antibacterial activity against Escherichia coli ATCC 11775 at 1.3 mol by disk diffusion method", "format": "functional", "outline": "as §1"}, "Cyberlindnera jadinii [13]": {"tested_on": "Cyberlindnera jadinii", "assay": "Antifungal activity against Candida utilis ATCC 9950 at 1.4 mol by disk diffusion method", "format": "functional", "outline": "as §1"}, "Cyberlindnera jadinii [14]": {"tested_on": "Cyberlindnera jadinii", "assay": "Antifungal activity against Candida utilis ATCC 9950 at 1.5 mol by disk diffusion method", "format": "functional", "outline": "as §1"}, "Saccharomyces cerevisiae [15]": {"tested_on": "Saccharomyces cerevisiae", "assay": "Antifungal activity against Saccharomyces cerevisiae ATCC 9763 at 1.5 mol by disk diffusion method", "format": "functional", "outline": "as §1"}, "Micrococcus luteus [16]": {"tested_on": "Micrococcus luteus", "assay": "Antibacterial activity against Micrococcus luteus ATCC 49732 at 1.5 mol by disk diffusion method", "format": "functional", "outline": "as §1"}, "Escherichia coli [17]": {"tested_on": "Escherichia coli", "assay": "Antibacterial activity against Escherichia coli ATCC 11775 at 1.5 mol by disk diffusion method", "format": "functional", "outline": "as §1"}, "Saccharomyces cerevisiae [18]": {"tested_on": "Saccharomyces cerevisiae", "assay": "Antifungal activity against Saccharomyces cerevisiae ATCC 9763 at 1.2 mol by disk diffusion method", "format": "functional", "outline": "as §1"}, "Cyberlindnera jadinii [19]": {"tested_on": "Cyberlindnera jadinii", "assay": "Antifungal activity against Candida utilis ATCC 9950 at 1.2 mol by disk diffusion method", "format": "functional", "outline": "as §1"}, "Micrococcus luteus [20]": {"tested_on": "Micrococcus luteus", "assay": "Antibacterial activity against Micrococcus luteus ATCC 49732 at 1.2 mol by disk diffusion method", "format": "functional", "outline": "as §1"}, "Escherichia coli [21]": {"tested_on": "Escherichia coli", "assay": "Antibacterial activity against Escherichia coli ATCC 11775 at 1.2 mol by disk diffusion method", "format": "functional", "outline": "as §1"}},
  "note": "Calls of active or inactive are those of the source. No cut-off for these calls is given here.",
  "data": [
    {"compound": "C=CC(C)(C)[C@@]12CCN(C)[C@@H]1N(CN1c3cc(Br)ccc3[C@]3(C(C)(C)C=C)CCN(C)[C@H]13)c1cc(Br)ccc12", "values": [
      {"measurement": "inhibition zone (IZ)", "setting": "Saccharomyces cerevisiae [1]", "result": "inactive"},
      {"measurement": "inhibition zone (IZ)", "setting": "Cyberlindnera jadinii [2]", "result": "inactive"},
      {"measurement": "inhibition zone (IZ)", "setting": "Micrococcus luteus [3]", "result": "inactive"},
      {"measurement": "inhibition zone (IZ)", "setting": "Escherichia coli [4]", "result": "inactive"}
    ]},
    {"compound": "C=CC(C)(C)[C@@]12CCN(C)[C@@H]1N(Cc1cc(Br)c3c(c1O)[C@]1(C/C=C(\\C)CCC=C(C)C)CCN(C)[C@@H]1N3)c1cc(Br)ccc12", "values": [
      {"measurement": "inhibition zone (IZ)", "setting": "Micrococcus luteus [5]", "result": "inactive"},
      {"measurement": "inhibition zone (IZ)", "setting": "Escherichia coli [6]", "result": "inactive"},
      {"measurement": "inhibition zone (IZ)", "setting": "Saccharomyces cerevisiae [7]", "result": "inactive"},
      {"measurement": "inhibition zone (IZ)", "setting": "Cyberlindnera jadinii [8]", "result": "inactive"}
    ]},
    {"compound": "CC(C)=CCC/C(C)=C/C[C@@]12CCN(C)[C@@H]1Nc1cccc(O)c12", "note": "[DEBROMOFLUSTRAMINE H]", "values": [
      {"measurement": "inhibition zone (IZ)", "setting": "Cyberlindnera jadinii [9]", "result": 28, "unit": "mm"},
      {"measurement": "inhibition zone (IZ)", "setting": "Micrococcus luteus [10]", "result": 23, "unit": "mm"},
      {"measurement": "inhibition zone (IZ)", "setting": "Saccharomyces cerevisiae [11]", "result": 16, "unit": "mm"},
      {"measurement": "inhibition zone (IZ)", "setting": "Escherichia coli [12]", "result": 22, "unit": "mm"}
    ]},
    {"compound": "C=CC(C)(C)[C@@]12CCN(C)[C@@H]1N(C(C)=O)c1cc(Br)ccc12", "note": "[FLUSTRAMINE F]", "values": [
      {"measurement": "inhibition zone (IZ)", "setting": "Cyberlindnera jadinii [13]", "result": 18, "unit": "mm"}
    ]},
    {"compound": "CC(C)=CC[C@@]12CCN(C)[C@@H]1Nc1c(Br)ccc(O)c12", "note": "[FLUSTRAMINE I]", "values": [
      {"measurement": "inhibition zone (IZ)", "setting": "Cyberlindnera jadinii [14]", "result": 29, "unit": "mm"},
      {"measurement": "inhibition zone (IZ)", "setting": "Saccharomyces cerevisiae [15]", "result": 15, "unit": "mm"},
      {"measurement": "inhibition zone (IZ)", "setting": "Micrococcus luteus [16]", "result": 29, "unit": "mm"},
      {"measurement": "inhibition zone (IZ)", "setting": "Escherichia coli [17]", "result": 25, "unit": "mm"}
    ]},
    {"compound": "CC(C)=CCc1cc(Br)c2c(c1O)[C@]1(CC=C(C)C)CCN(C)[C@@H]1N2", "note": "[FLUSTRAMINE L]", "values": [
      {"measurement": "inhibition zone (IZ)", "setting": "Saccharomyces cerevisiae [18]", "result": 20, "unit": "mm"},
      {"measurement": "inhibition zone (IZ)", "setting": "Cyberlindnera jadinii [19]", "result": 30, "unit": "mm"},
      {"measurement": "inhibition zone (IZ)", "setting": "Micrococcus luteus [20]", "result": 25, "unit": "mm"},
      {"measurement": "inhibition zone (IZ)", "setting": "Escherichia coli [21]", "result": 24, "unit": "mm"}
    ]}
  ]
}
